Source: PubChem (several laboratories)
FXIa inh 1536: inhibitors of human coagulation factor XIa; P03951; purified FXIa, Boc-Glu-Ala-Arg-AMC fluorogenic substrate; inhibition, % at 5 µM; 220,000 tested, 0.14% active; AID 798;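 active = inhibition of at least 40%; inactive = inhibition below 40%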;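 note: fluorescence of freed AMC excited at 355 nm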
Target sequence (P03951 19-387 limits assumed): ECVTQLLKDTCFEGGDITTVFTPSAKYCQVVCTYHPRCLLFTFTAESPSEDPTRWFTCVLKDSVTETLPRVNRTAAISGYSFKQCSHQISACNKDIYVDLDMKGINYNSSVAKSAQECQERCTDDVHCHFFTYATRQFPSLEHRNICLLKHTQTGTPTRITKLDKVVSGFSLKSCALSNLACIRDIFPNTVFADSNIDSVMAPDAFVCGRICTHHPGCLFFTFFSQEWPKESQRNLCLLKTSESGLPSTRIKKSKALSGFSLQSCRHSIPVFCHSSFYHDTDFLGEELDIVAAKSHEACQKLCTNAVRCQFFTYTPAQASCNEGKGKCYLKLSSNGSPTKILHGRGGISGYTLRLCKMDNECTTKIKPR
Target sequence (P03951 388-625 limits assumed): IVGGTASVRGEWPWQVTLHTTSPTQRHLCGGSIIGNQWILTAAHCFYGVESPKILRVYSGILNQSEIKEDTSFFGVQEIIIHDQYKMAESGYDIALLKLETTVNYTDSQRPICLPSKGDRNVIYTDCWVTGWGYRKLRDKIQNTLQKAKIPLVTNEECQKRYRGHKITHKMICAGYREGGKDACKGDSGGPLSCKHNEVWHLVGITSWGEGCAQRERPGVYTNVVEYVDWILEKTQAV
thrombin 1536: thrombin (human) inhibition; inhibition, % at 5 µM; 220,000 tested, 0.26% active; alpha-thrombin, Boc-VPR-AMC fluorogenic substrate cleavage; AID 1046; P00734;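 active = inhibition at or above 40%; inactive = inhibition below 40%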
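System – human alpha-thrombin · Medium – pH 7.5 Tris (50 mM) with NaCl 150 mM, Tween 20 0.05% · Compound – single-point dosing at 5 µM, 0.2% DMSO · Incubation – enzyme reaction carried out at room temperature · Technique – fluorescence of released AMC, ex 355 nm, em 460 nm · Read-out basis – % inhibition of thrombin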
hK5 inh: kallikrein 5 (human) inhibition | 210,000 tested, 0.59% active | AID 873 | recombinant hK5, fluorogenic AMC substrate cleavage | inhibition, % at 5 µM | Q9Y337;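 active = inhibition of 40% or more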
FXIIa inh 1536: factor XIIa (human) inhibition | P00748 | purified FXIIa, Boc-QGR-AMC fluorogenic substrate, 2 h | inhibition, % at 5 µM | 220,000 tested, 0.3% active; in the data active = inhibition above about 40%
AHR activator: activators of human aryl hydrocarbon receptor | P35869 | AHR-responsive luciferase reporter cells, luminescence | activation, % at 5 µM | 320,000 tested, 2.5% active; in the data active = activation above about 47%
STAT3 activator: increases IL-6 driven STAT3 reporter signal. U3A cells, IL-6 STAT3-luciferase reporter, luminescence; 100% = signal with IL-6 EC80 alone. activation (% of control), % at 5.6 µM. 190,000 tested, 0.91% active. AID 871;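 active = activation above the screen-wide mean of compound activation plus 3 SD, cut at about 130% in these data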
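Test system: STAT3-luciferase reporter U3A cells; Detection: reporter luminescence signal; Times: 1 h compound pre-exposure, 6 h IL-6 stimulation, 37 °C; Benchmarks: IL-6-only high control; Also added: IL-6 stimulus at 33 ng/mL final.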
AHR act confirm: confirmation of human aryl hydrocarbon receptor activators; shares compounds with AHR activator; human cells, AHR-responsive luciferase reporter, luminescence; activation, % at 9 µM; 2,300 tested, 87% active; AID 2845; in the data active = activation above about 49%;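 note: HepG2 hepatoma cells carrying a DRE-driven firefly luciferase reporter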
PXR act counter: PXR activation, counter-screen for AHR activators; shares compounds with AHR activator; cell-based PXR reporter, luciferase luminescence; activation, % at 11.6 µM; 2,300 tested, 88% active; AID 434939; in the data active = activation above about 11%;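 note: human hepatoma DPX-2 cells expressing full-length human PXR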
Numbers stand for hits; i = inactive; nt = no result given. In the library only some 3.5% were active in any assay of this set; here they are far more common.

SMILES	FXIa inh 1536	thrombin 1536	hK5 inh	FXIIa inh 1536	AHR activator	STAT3 activator	AHR act confirm	PXR act counter
O=C(Nc1ccccc1)c1cnc(-c2ccccc2)nc1-c1ccccc1	i	i	i	i	90	i	93	47
O=C(NCc1cccnc1)c1ccc(-c2ccccc2[N+](=O)[O-])o1	i	i	i	i	87	i	95	39
C[C@@H]1CN(C(=O)c2nc3ccc(Cl)cn3c2CN2CCc3sccc3C2)C[C@H](C)O1	i	i	i	i	i	i	nt	nt
O=c1c2ccccc2nc(-c2ccco2)n1CCCn1ccnc1	i	i	i	i	83	i	103	23
Cc1cc(N)n2ncc(-c3cccc(Br)c3)c2n1	i	i	i	i	93	i	125	34
CC(C)c1csc(CN2CCC(N3CCC(C(=O)N4CCOCC4)CC3)CC2)n1	i	i	i	i	i	i	nt	nt
O=C(c1ccc(Br)o1)N1CCN(c2ccc3nnc(-c4ccccc4)n3n2)CC1	i	i	i	i	i	i	nt	nt
C/C(=N/NC(=O)c1ccc(O)cc1)c1cccc([N+](=O)[O-])c1	i	i	i	i	i	i	nt	nt
CCOC(=O)N1CCN(C(=O)CSc2nc3c([nH]c4ccccc43)c(=O)n2CC)CC1	nt	nt	nt	nt	101	nt	94	54
Cn1nc(NC(=O)C(F)(F)F)c2ncc(-c3ccc(Cl)cc3)nc21	i	i	i	i	134	nt	131	37
O=C(NC(=S)Nc1ccc(Br)cn1)c1cccs1	i	i	i	i	84	168	116	16
COc1cc2c(cc1NC(=O)c1cccc(S(=O)(=O)N(C)C)c1)oc1ccccc12	i	i	i	i	79	i	65	42
CCOCCc1nnc(NC(=O)c2ccc(OC)c(OC)c2)s1	i	i	i	i	115	i	81	nt
C=CCN1C(=O)c2ccc(C(=O)N(CCOC)c3c(N)n(CCCC)c(=O)[nH]c3=O)cc2C1=O	nt	nt	nt	nt	i	nt	nt	nt
CS(=O)(=O)N1N=C(c2cccs2)CC1c1ccccc1 (stereo unspecified)	i	i	i	i	i	nt	nt	nt
C=CCn1c(SCC(=O)N2CCOCC2)nc2c([nH]c3ccccc32)c1=O	nt	nt	nt	nt	88	nt	92	77
COc1ccc(-c2cc(C(=O)Nc3ccc(O)cc3)c3ccccc3n2)cc1OC	i	i	i	i	i	nt	nt	nt
O=C(N/N=C/c1cccc([N+](=O)[O-])c1)c1c[nH]c2ccccc12	i	i	i	i	97	nt	140	19
Cc1nc(-c2ccccn2)sc1C(=O)Nc1ccc(F)cc1F	i	i	i	i	95	i	i	26
Cc1ccc2[nH]c(O)c(N=Nc3nc4ccccc4s3)c2c1	i	i	i	i	i	nt	nt	nt
Clc1ccsc1-c1csc(-c2cccnc2)n1	i	i	i	i	85	i	142	25
CC1=C(C(=O)OCCOc2ccccc2)C(c2coc3ccccc3c2=O)C2=C(CCCC2=O)N1 (stereo unspecified)	i	i	i	i	i	i	nt	nt
CC1=C(C(=O)OC2CCCCCC2)C(c2ccc(C)o2)C2=C(CCCC2=O)N1 (stereo unspecified)	i	i	i	i	i	i	nt	nt
Cc1onc(-c2ccccc2)c1C(=O)NNC(=O)c1ccccc1	nt	nt	nt	nt	i	nt	nt	nt
Cc1ccccc1C(=O)N=c1sccn1C	i	i	i	i	i	i	nt	nt
SMILES	FXIa inh 1536	thrombin 1536	hK5 inh	FXIIa inh 1536	AHR activator	STAT3 activator	AHR act confirm	PXR act counter
Cc1nn(C)c(Sc2ccccn2)c1[N+](=O)[O-]	i	i	i	i	i	nt	nt	nt
CCOC(=O)Cc1c(C)nc2c(-c3cccc(Br)c3)cnn2c1C	i	i	i	i	100	i	116	21
NC(=O)c1ccc(SCC(=O)NC2CCCCC2)c([N+](=O)[O-])c1	i	i	i	i	i	i	nt	nt
COC(=O)c1ccccc1NC(=O)c1cnn2cccnc12	i	i	i	i	i	i	nt	nt
Cn1cc(C(=O)N/N=C/c2cccc([N+](=O)[O-])c2)c2ccccc21	i	i	i	i	99	nt	i	19
Oc1ccc2ccccc2c1C1Nc2cccc3cccc(c23)N1	i	i	i	i	i	i	nt	nt
CCc1nnc(NC(=O)c2sc3nc4c(cc3c2N)CCCCC4)s1	i	i	i	i	124	i	i	36
COc1ccccc1NC(=O)COC(=O)c1cc2ccccc2cc1O	nt	nt	nt	nt	i	nt	nt	nt
CCOCCCNC(=O)C(NC(=O)Cc1cccs1)c1ccccc1 (stereo unspecified)	i	i	i	i	i	i	nt	nt
COc1cc2c3c(c1)C1(C(=O)N3C(C)(C)C=C2C)C(C#N)=C(N)Oc2cc(O)ccc21 (stereo unspecified)	i	i	64	i	93	i	i	i
O=C(NC(=S)NCCc1ccccc1)c1cccc(Cl)c1	nt	nt	nt	nt	124	nt	139	19
COc1ccc(NS(=O)(=O)c2ccc(N3CCCC3)c(NC(=S)Nc3cccc(S(=O)(=O)N(C)C)c3)c2)cc1	i	i	i	i	i	i	nt	nt
O=C(CN1CCOCC1)Nc1nc2ccc(Br)cc2s1	i	i	i	i	i	i	nt	nt
O=C(Nc1ccc(Cl)cc1)c1cccc(S(=O)(=O)Nc2ccccn2)c1	nt	nt	nt	nt	91	nt	77	34
O=C(NCCc1ccccc1)c1ccc(NCC2CCCO2)c([N+](=O)[O-])c1 (stereo unspecified)	i	i	i	i	i	i	nt	nt
Cc1cc(N/N=C/c2ccccc2O)c2ccccc2n1	nt	nt	nt	nt	107	nt	124	13
CS(=O)(=O)N1CCN(c2ccccc2NC(=O)c2ccco2)CC1	i	i	i	i	i	i	nt	nt
O=C(NC(=S)NCCc1ccccn1)c1ccccc1	i	i	i	i	100	i	62	12
Cc1[nH]c2ccc(CNS(=O)(=O)c3ccc(S(=O)(=O)N4CCOCC4)cc3)cc2c1C	i	i	i	i	i	i	nt	nt
Cc1c(/C=N\NC(=O)C2COc3ccc(C(C)(C)C)cc3O2)c2ccccc2n1C (stereo unspecified)	i	i	i	i	79	i	i	66
S=c1[nH]nc(-c2cccnc2)n1/N=C/C=C/c1ccccc1	i	i	i	i	i	i	nt	nt
O=C(O)CC1(CC(=O)NCc2cc(F)cc3c2OCOC3)CCCCC1	i	i	i	i	i	nt	nt	nt
O=C(c1cn(-c2ccc(Cl)c(Cl)c2)nn1)C1CC1	i	i	i	i	84	i	125	29
COc1ccccc1CNc1nc(=S)[nH]c2cc(OC)c(OC)cc12	nt	nt	nt	nt	i	nt	nt	nt
C/C(=N\NC(=O)c1cccc([N+](=O)[O-])c1)c1cccs1	i	i	i	i	81	nt	79	31
CCc1ccc(CN(C)CC(=O)Nc2sccc2C#N)cc1	i	i	i	i	i	i	nt	nt
O=c1nc(N2CCOCC2)nc(N/N=C/c2ccc3c(c2)OCO3)[nH]1	i	i	i	i	i	i	nt	nt
COc1cc(C(=O)O[C@H]2C/C(C)=C/CC[C@@]3(C)O[C@@H]3[C@H](O)[C@@H]2C(C)C)cc(OC)c1OC	nt	nt	nt	nt	i	nt	nt	nt
CCOC(=O)[C@H]1[C@H]2COc3cc(OC)ccc3[C@@H]2N2C(=O)c3cc(OC)c(OC)cc3NC(=O)[C@@]12C	nt	nt	nt	nt	i	nt	nt	nt
Cc1cc(C)nc(Nc2n[nH]c(-c3ccccc3C)n2)n1	i	i	i	i	87	i	131	45
